Source: article PMC3351161 (Nucleic Acids Research, 2012)
Where no end group is shown, it is not given here. [ ]: non-standard residue; d: D form. pT = C[C@@H](OP(=O)(O)O)[C@H](N)C(=O)O

Assays:
Mdc1 [1] = target: Mdc1 (UniProt Q14676); assay: Strep-Tactin pull-down, SILAC LC-MS/MS; conditions: reference: wild type FHA fragment; sites T4
Mdc1 1-800 = Mdc1 1-800 (UniProt Q14676); assay: anti-Flag co-IP, anti-Myc blot; conditions: reference: wild type; sites T4
Mdc1 FHA domain = Mdc1 FHA domain (UniProt Q14676); assay: ITC; conditions: reference: non-phosphorylated Thr-4 peptide; sites T4
Mdc1 [2] = assay: Peptide pull-down from HeLa nuclear extract; format: binding, human; conditions: peptide coupled to magnetic beads, SDS-PAGE, western blot
RAD50 = assay: Peptide pull-down from HeLa nuclear extract; format: binding, human; conditions: peptide coupled to magnetic beads; band at ∼150 kDa
MRE11 = assay: Peptide pull-down from HeLa nuclear extract; format: binding, human; conditions: peptide coupled to magnetic beads; band at ∼80 kDa
[3] = tested on: Mdc1 FHA domain (M-1 GST-fragment); assay: Phosphopeptide pull-down with GST fragment M-1; format: binding, human; conditions: bacterially expressed GST-fusion
[4] = tested on: Mdc1 BRCT domains (M-8 GST-fragment); assay: Phosphopeptide pull-down with GST fragment M-8; format: binding, human; conditions: bacterially expressed GST-fusion
Mdc1 M-1, 1-124 = Mdc1 M-1, 1-124 (UniProt Q14676); assay: peptide pull-down of purified GST fragment; conditions: reference: unphosphorylated peptide; sites T4
Myc-tagged Mdc1 (1–800) = assay: Co-immunoprecipitation of Flag- and Myc-tagged Mdc1; format: cell-based, human; conditions: transiently transfected 293T cells, anti-Flag IP, anti-Myc immunoblot
How it was run: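 Human Mdc1 residues 1–800, C-terminally tagged with HA/FLAG or Myc, in a pcDNA3.1(+) vector. HEK 293T cells grown in D-MEM with 10% FCS and streptomycin/penicillin (100 U/ml). Transfected with FuGene 6 or calcium phosphate. Immunoprecipitation on anti-FLAG M2 affinity gel; Myc-tagged partner detected by immunoblot with rabbit polyclonal c-Myc antibody.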

endogenous Mdc1 = assay: Co-immunoprecipitation of Flag-tagged Mdc1; format: cell-based, human; conditions: 293T cells, with or without IR (10 Gy)
How it was run: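 HEK 293T cells in D-MEM with 10% FCS and streptomycin/penicillin were transfected (FuGene 6 or calcium phosphate) with FLAG-tagged human Mdc1 residues 1–800 in pcDNA3.1(+). IR was given in an X-ray cabinet at 5–10 Gy/min. Complexes were captured on anti-FLAG M2 affinity gel and probed for endogenous Mdc1.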

[5] = tested on: Mdc1–FHA WT and T4A mutant domains; assay: SILAC pull-down, wild-type versus T4A Mdc1–FHA domain after IR; format: binding, human; conditions: IR-treated cells
How it was run: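 U2OS cells stably carry a doxycycline-inducible, C-terminally Strep-tagged FHA domain (aa 1–154) or empty plasmid. They are SILAC-labelled (Lys0/Arg0, Lys4/Arg6, Lys8/Arg10) in dialyzed FBS, induced 16 h, then given 10 Gy IR for 30 min. Lysis in pH 7.5 Tris/NP-40 buffer with phosphatase and protease inhibitors, Strep-Tactin capture, pooled eluates on 4–20% SDS-PAGE, in-gel trypsin digestion. Analysis by nano-LC Orbitrap Velos MS and MaxQuant (FDR <1%). Read-out is normalized log2 SILAC ratios; 1:1:1 ratios count as background binders.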

[6] = target: T1, Mdc1 fragment M-1 (amino acids 1–124), GST fusion (human, UniProt Q14676 1-124); assay: pull-down
T1 sequence (looked up): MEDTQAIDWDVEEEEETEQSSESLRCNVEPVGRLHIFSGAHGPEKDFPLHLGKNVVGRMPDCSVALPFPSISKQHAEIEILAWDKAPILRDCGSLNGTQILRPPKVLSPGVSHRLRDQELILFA

SEC-MALS = target: the molecule itself; assay: SEC-MALS

Sequence of Mdc1 (UniProt Q14676) (Q14676 1-154 T4A): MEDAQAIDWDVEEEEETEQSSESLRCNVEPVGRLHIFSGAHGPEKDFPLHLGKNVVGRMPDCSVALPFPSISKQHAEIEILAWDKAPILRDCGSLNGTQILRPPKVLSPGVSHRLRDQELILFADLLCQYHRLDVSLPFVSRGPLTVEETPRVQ

With “Mdc1 1-154 (from UniProt Q14676) T4A FHA fragment” the “binding against the reference” value (Mdc1 [1]) was “weaker”.

With Mdc1 1-800 (from UniProt Q14676) T4A the “binding against the reference” value (Mdc1 1-800) was “weaker”.

In the case of “Mdc1 Thr-4 motif peptide (from UniProt Q14676) pThr-4 peptide”, the “binding against the reference” value (Mdc1 FHA domain) is reported as “stronger”.

With “MED[pT]QAIDWDAE[KBtn] [pThr-4 phosphopeptide]” the “Mdc1 pulled down from HeLa nuclear extract” value (Mdc1 [2]) was “efficiently pulled down”, the “Mdc1 pulled down from HeLa nuclear extract” value (Mdc1 [2]; listed as phosphopeptide) was “pulled down by the phosphopeptide only” and the “RAD50 pulled down from HeLa nuclear extract” value (RAD50) was “pulled down by the phosphopeptide only”. For the same molecule, the “MRE11 pulled down from HeLa nuclear extract” value (MRE11) was “pulled down by the phosphopeptide only”, the “binding of FHA domain GST-fusion” value [3] was “bound tightly and specifically” and the “binding of C-terminal BRCT-repeat region GST-fusion” value [4] was “no significant interaction detectable”.

In the case of “Mdc1 1-12 (from UniProt Q14676) pThr-4 peptide”, the “binding against the reference” value (Mdc1 M-1, 1-124) is reported as “stronger”.

B1: Mdc1 (1–800): tagged N-terminal Mdc1 fragment lacking the BRCT domains (protein)
chain: MEDTQAIDWDVEEEEETEQSSESLRCNVEPVGRLHIFSGAHGPEKDFPLHLGKNVVGRMPDCSVALPFPSISKQHAEIEILAWDKAPILRDCGSLNGTQILRPPKVLSPGVSHRLRDQELILFADLLCQYHRLDVSLPFVSRGPLTVEETPRVQGETQPQRLLLAEDSEEEVDFLSERRMVKKSRTTSSSVIVPESDEEGHSPVLGGLGPPFAFNLNSDTDVEEGQQPATEEASSAARRGATVEAKQSEAEVVTEIQLEKDQPLVKERDNDTKVKRGAGNGVVPAGVILERSQPPGEDSDTDVDDDSRPPGRPAEVHLERAQPFGFIDSDTDAEEERIPATPVVIPMKKRKIFHGVGTRGPGAPGLAHLQESQAGSDTDVEEGKAPQAVPLEKSQASMVINSDTDDEEEVSAALTLAHLKESQPAIWNRDAEEDMPQRVVLLQRSQTTTERDSDTDVEEEELPVENREAVLKDHTKIRALVRAHSEKDQPPFGDSDDSVEADKSSPGIHLERSQASTTVDINTQVEKEVPPGSAIIHIKKHQVSVEGTNQTDVKAVGGPAKLLVVSLEEAWPLHGDCETDAEEGTSLTASVVADVRKSQLPAEGDAGAEWAAAVLKQERAHEVGAQGGPPVAQVEQDLPISRENLTDLVVDTDTLGESTQPQREGAQVPTGREREQHVGGTKDSEDNYGDSEDLDLQATQCFLENQGLEAVQSMEDEPTQAFMLTPPQELGPSHCSFQTTGTLDEPWEVLATQPFCLRESEDSETQPFDTHLEAYGPCLSPPRAIPGDQHPESPVHTEPM
modifications: left off: HA/FLAG on one copy and Myc on the other, C-terminal, kept
In the case of B1, the “interaction of Flag-tagged with Myc-tagged Mdc1 (1–800)” value (Myc-tagged Mdc1 (1–800)) is reported as “efficiently interacted” and the “co-immunoprecipitation with endogenous Mdc1” value (endogenous Mdc1) is reported as “exclusively in extracts prepared from IR-treated cells”.

B2: RNF95: uncharacterized RING-finger domain protein (protein)
chain: MATSAPLRSLEEEVTCSICLDYLRDPVTIDCGHVFCRSCTTDVRPISGSRPVCPLCKKPFKKENIRPVWQLASLVENIERLKVDKGRQPGEVTREQQDAKLCERHREKLHYYCEDDGKLLCVMCRESREHRPHTAVLMEKAAQPHREKILNHLSTLRRDRDKIQGFQAKGEADILAALKKLQDQRQYIVAEFEQGHQFLREREEHLLEQLAKLEQELTEGREKFKSRGVGELARLALVISELEGKAQQPAAELMQDTRDFLNRYPRKKFWVGKPIARVVKKKTGEFSDKLLSLQRGLREFQGKLLRDLEYKTVSVTLDPQSASGYLQLSEDWKCVTYTSLYKSAYLHPQQFDCEPGVLGSKGFTWGKVYWEVEVEREGWSEDEEEGDEEEEGEEEEEEEEAGYGDGYDDWETDEDEESLGDEEEEEEEEEEEVLESCMVGVARDSVKRKGDLSLRPEDGVWALRLSSSGIWANTSPEAELFPALRPRRVGIALDYEGGTVTFTNAESQELIYTFTATFTRRLVPFLWLKWPGTRLLLRP
With B2 the “interaction with wild-type compared to T4A FHA domain (in words)” value [5] was “significantly increased in the wild-type compared to T4A FHA domain expressing cells”.

MED[pT]QAIDWDVE (peptide, UniProt Q14676 1-12, looked up): binds [6].

B3: wild-type Mdc1–FHA (27–138) (domain or fragment, human, UniProt Q14676 27-138, looked up)
chain: NVEPVGRLHIFSGAHGPEKDFPLHLGKNVVGRMPDCSVALPFPSISKQHAEIEILAWDKAPILRDCGSLNGTQILRPPKVLSPGVSHRLRDQELILFADLLCQYHRLDVSLP
With B3 the “stoichiometry N” value (SEC-MALS) was 2.
